Laboratory results published in ChEMBL document CHEMBL3421547, “Novel myricetin derivatives: Design, synthesis and anticancer activity” (Eur J Med Chem, 2015).
Active and inactive are the calls of the source. No cut-off for these calls is given here.

Legend:
Bcap37 = experiment: Cytotoxicity against human Bcap37 cells after 48 hrs by MTT assay; settings: Bcap37, 48 h
[1] = biological target: Telomerase reverse transcriptase (Homo sapiens, UniProt O14746); experiment: Inhibition of telomerase in human MDA-MB-231 cells after 24 hrs by TRAP-PCR-ELISA; type: cell-based
Summary of the method: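 MDA-MB-231 cells grown in DMEM with 10% FBS plus penicillin/streptomycin, 5 × 10^4 seeded in T25 flasks and allowed to adhere. Treated 24 h at 60, 20, 6.67, 2.22, 0.74, 0.25 and 0.082, with staurosporine included. Lysed in RIPA 30 min on ice, supernatant taken after 12,000 g spin at 4 °C. Telomerase read by TRAP-PCR-ELISA kit at 490 nm; mean ± SD.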

SGC-7901 = experiment: Cytotoxicity against human SGC7901 cells after 48 hrs by MTT assay; settings: SGC-7901, 48 h
MGC-803 = experiment: Cytotoxicity against human MGC803 cells after 48 hrs by MTT assay; settings: MGC-803, 48 h
MDA-MB-231 [2] = experiment: Cytotoxicity against human MDA-MB-231 cells after 48 hrs by MTT assay; settings: MDA-MB-231, 48 h
MDA-MB-231 [3] = experiment: Antiproliferative activity against human MDA-MB-231 cells assessed as breaking and crack at 1 to 10 uM after 24 to 72 hrs by inverted microscopic analysis; type: functional, cell-based
Summary of the method: (§1)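 MDA-MB-231 seeded at 3 × 10^4 cells/mL in DMEM with 10% FBS and grown 24 h at 37 °C, 5% CO2. Compounds in DMSO added (final DMSO ≤0.1%) at 1 and 10 concentrations for 24, 48 and 72 h. Morphology observed by inverted microscope and photographed in randomly chosen fields.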

MDA-MB-231 [4] = experiment: Down regulation of p65 protein expression in human MDA-MB-231 cells at 1 uM after 48 hrs by Western blotting analysis; type: functional, cell-based
MDA-MB-231 [5] = experiment: Cell cycle arrest in human MDA-MB-231 cells assessed as accumulation at G2 phase at 1 uM after 48 hrs by flow cytometry (reference value: 34.6 +/- 0.31%); type: functional
MDA-MB-231 [6] = experiment: Cell cycle arrest in human MDA-MB-231 cells assessed as accumulation at G0/G1 phase at 1 uM after 48 hrs by flow cytometry (reference value: 40.5 +/- 0.38%); type: functional
MDA-MB-231 [7] = experiment: Cell cycle arrest in human MDA-MB-231 cells assessed as accumulation at S phase at 1 uM after 48 hrs by flow cytometry (reference value: 34.6 +/- 0.31%); type: functional
MDA-MB-231 [8] = experiment: Down regulation of TERT protein expression in human MDA-MB-231 cells at 1 uM after 48 hrs by Western blotting analysis; type: functional, cell-based
Summary of the method: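 MDA-MB-231 cells treated 48 h, with AZT (3.0 mmol/L) as reference. Cells lysed in RIPA and protein measured by BCA; 30 or 50 total protein run on SDS-PAGE and blotted to PVDF. Primary antibodies applied 1 h in TBS/Tween-20 with 3% Marvel (anti-TERT 1:500, β-actin loading control). HRP secondaries, ECL detection.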

MDA-MB-231 [9] = experiment: Antiproliferative activity against human MDA-MB-231 cells assessed as cell distortion at 1 to 10 uM after 24 to 72 hrs by inverted microscopic analysis; type: functional, cell-based
Summary of the method: as §1

Chain of Telomerase reverse transcriptase (O14746 whole entry): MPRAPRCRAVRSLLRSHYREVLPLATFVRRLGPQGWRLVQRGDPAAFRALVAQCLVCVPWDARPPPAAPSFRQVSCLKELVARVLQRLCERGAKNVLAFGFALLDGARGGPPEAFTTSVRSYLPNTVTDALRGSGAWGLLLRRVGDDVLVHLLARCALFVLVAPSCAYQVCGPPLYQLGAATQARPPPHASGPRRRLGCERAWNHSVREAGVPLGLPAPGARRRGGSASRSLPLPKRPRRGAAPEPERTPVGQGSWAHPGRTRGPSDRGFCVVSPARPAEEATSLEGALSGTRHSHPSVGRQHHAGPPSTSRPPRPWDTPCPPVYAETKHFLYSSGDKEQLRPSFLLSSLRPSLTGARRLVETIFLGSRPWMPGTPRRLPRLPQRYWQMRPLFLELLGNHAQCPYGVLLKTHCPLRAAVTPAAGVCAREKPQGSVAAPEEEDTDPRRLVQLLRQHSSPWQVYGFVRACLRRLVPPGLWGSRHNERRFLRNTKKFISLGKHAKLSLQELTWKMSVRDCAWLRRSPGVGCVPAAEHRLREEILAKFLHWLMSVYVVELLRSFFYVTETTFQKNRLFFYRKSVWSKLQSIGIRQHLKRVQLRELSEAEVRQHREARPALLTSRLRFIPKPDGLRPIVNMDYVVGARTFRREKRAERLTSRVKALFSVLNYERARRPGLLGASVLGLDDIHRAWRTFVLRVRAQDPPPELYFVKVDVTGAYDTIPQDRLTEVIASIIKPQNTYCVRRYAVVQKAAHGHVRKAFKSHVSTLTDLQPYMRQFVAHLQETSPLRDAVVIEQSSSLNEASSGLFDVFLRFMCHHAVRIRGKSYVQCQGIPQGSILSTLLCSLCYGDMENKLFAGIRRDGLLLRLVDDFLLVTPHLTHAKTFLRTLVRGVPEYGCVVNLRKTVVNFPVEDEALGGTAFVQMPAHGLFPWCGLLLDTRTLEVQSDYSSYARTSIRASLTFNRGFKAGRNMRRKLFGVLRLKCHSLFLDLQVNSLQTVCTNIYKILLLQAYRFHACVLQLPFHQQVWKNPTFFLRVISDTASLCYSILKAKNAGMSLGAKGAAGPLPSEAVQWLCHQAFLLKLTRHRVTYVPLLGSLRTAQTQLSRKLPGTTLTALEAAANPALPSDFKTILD

Row | Compound | IC50 (Bcap37) | IC50 [1] | IC50 (SGC-7901) | IC50 (MGC-803) | IC50 (MDA-MB-231 [2]) | further results
1 | COc1cc(OC)c2c(=O)c(OCCCN3CCCCC3)c(-c3cc(OC)c(OC)c(OC)c3)oc2c1 | 2.96 µM | 3.07 µM | 16.5 µM | 10 µM | 2.16 µM | –
2 | COc1cc(OC)c2c(=O)c(OCCCN3CCN(C)CC3)c(-c3cc(OC)c(OC)c(OC)c3)oc2c1 | 38 µM | 19.7 µM | – | – | 30.1 µM | –
3 | CCN(CC)CCCCOc1c(-c2cc(OC)c(OC)c(OC)c2)oc2cc(OC)cc(OC)c2c1=O | – | 40.3 µM | – | – | 13 µM | –
4 | COc1cc(OC)c2c(=O)c(OCCCCN3CCCC3)c(-c3cc(OC)c(OC)c(OC)c3)oc2c1 | 18 µM | – | 26.8 µM | 18.6 µM | 10.4 µM | –
5 | COc1cc(OC)c2c(=O)c(OCCCN3CCCC3)c(-c3cc(OC)c(OC)c(OC)c3)oc2c1 | – | 28.9 µM | – | 32.1 µM | – | –
6 | COc1cc(OC)c2c(=O)c(OCC(=O)N/N=C/c3sccc3C)c(-c3cc(OC)c(OC)c(OC)c3)oc2c1 | 8.35 µM | – | 10.2 µM | 7.74 µM | 4.47 µM | –
7 | COc1cc(OC)c2c(=O)c(OCC(=O)N/N=C/c3ccccc3F)c(-c3cc(OC)c(OC)c(OC)c3)oc2c1 | 4.09 µM | 1.82 µM | 7.72 µM | 2.78 µM | 3.4 µM | –
8 | COc1cccc2c1C(=O)c1c(O)c3c(c(O)c1C2=O)C[C@@](O)(C(=O)CO)C[C@@H]3O[C@H]1C[C@H](N)[C@H](O)[C@H](C)O1 [DOXORUBICIN] | 2.87 µM | – | 3.5 µM | 3.22 µM | 2.01 µM | Activity (MDA-MB-231 [3]): Active
9 | COc1cc(OC)c2c(=O)c(OCC(=O)N/N=C/c3ccccn3)c(-c3cc(OC)c(OC)c(OC)c3)oc2c1 | 18.8 µM | – | 16.2 µM | 15.3 µM | 9.89 µM | –
10 | COc1cc(OC)c2c(=O)c(OCCCCN3CCN(C)CC3)c(-c3cc(OC)c(OC)c(OC)c3)oc2c1 | 4.17 µM | – | 6.95 µM | 12.2 µM | 3.87 µM | –
11 | COc1cc(OC)c2c(=O)c(OCCCCN3CCCCC3)c(-c3cc(OC)c(OC)c(OC)c3)oc2c1 | 2.62 µM | 2 µM | 6.08 µM | 26.8 µM | 3.03 µM | –
12 | COc1cc(OC)c2c(=O)c(OCC(=O)N/N=C/c3ccc[nH]3)c(-c3cc(OC)c(OC)c(OC)c3)oc2c1 | 7 µM | – | 8.73 µM | 5.61 µM | 3.75 µM | –
13 | CCN(CC)CCCOc1c(-c2cc(OC)c(OC)c(OC)c2)oc2cc(OC)cc(OC)c2c1=O | 43 µM | 35.7 µM | 56.9 µM | 40.2 µM | – | –
14 | COc1cc(OC)c2c(=O)c(OCC(=O)N/N=C/c3ccco3)c(-c3cc(OC)c(OC)c(OC)c3)oc2c1 | 3.11 µM | 0.91 µM | 5.72 µM | 6.05 µM | 1.86 µM | Activity (MDA-MB-231 [4]): Active; Activity (MDA-MB-231 [5]): 27.4%; Activity (MDA-MB-231 [6]): 44.3%; Activity (MDA-MB-231 [7]): 28.4%; Activity (MDA-MB-231 [8]): Active; Activity (MDA-MB-231 [9]): Active
15 | C/C(=C\C(=O)Nc1ccccc1C(=O)O)c1ccc2ccccc2c1 | – | 0.17 µM | – | – | – | –
16 | COc1cc(OC)c2c(=O)c(OCCCN3CCOCC3)c(-c3cc(OC)c(OC)c(OC)c3)oc2c1 | 4.68 µM | – | 11.2 µM | 21 µM | 2.9 µM | –
17 | COc1cc(OC)c2c(=O)c(OCC(=O)N/N=C/c3ccc(C)cc3)c(-c3cc(OC)c(OC)c(OC)c3)oc2c1 | 5.17 µM | – | 10.1 µM | 3.51 µM | 4.57 µM | –
18 | COc1cc(OC)c2c(=O)c(OCCCCN3CCOCC3)c(-c3cc(OC)c(OC)c(OC)c3)oc2c1 | 5.24 µM | – | 12.5 µM | 20.6 µM | 4.17 µM | –
19 | CC[n+]1c(-c2ccccc2)c2cc(N)ccc2c2ccc(N)cc21 [HOMIDIUM BROMIDE] | – | 2.33 µM | – | – | – | –
